ChEMBL document CHEMBL2086252, “Syntheses and evaluation of anticonvulsant activity of novel branched alkyl carbamates” (J Med Chem, 2012)
The source made the active and inactive calls. The rule behind the calls is not given here.

How the values were obtained:
[1] = test system: Mus musculus; assay: Anticonvulsant activity in albino CF1 mouse assessed as protection against subcutaneous metrazol-induced seizures at 30 mg/kg, ip after 0.5 hrs; format: functional, organism-based; design: dose 30 mg/kg
Procedure, shortened: (§1)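 Mice dosed ip at 30, 100 or 300 mg/kg, then tested 0.5 h and 4 h after administration in the MES or scMet test. Protection was recorded as animals protected over animals tested. Neurotoxicity was recorded as motor impairment or sedation, as animals affected over animals tested.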

[2] = test system: Mus musculus; assay: Anticonvulsant activity in albino CF1 mouse assessed as protection against subcutaneous metrazol-induced seizures at 100 mg/kg, ip after 0.5 hrs; format: functional, organism-based; design: dose 100 mg/kg; procedure, shortened: as §1
[3] = test system: Mus musculus; assay: Anticonvulsant activity in albino CF1 mouse assessed as protection against subcutaneous metrazol-induced seizures at 300 mg/kg, ip after 0.5 hrs; format: functional, organism-based; design: dose 300 mg/kg; procedure, shortened: as §1
[4] = test system: Mus musculus; assay: Anticonvulsant activity in albino CF1 mouse assessed as protection against subcutaneous metrazol-induced seizures at 30 mg/kg, ip after 4 hrs; format: functional, organism-based; design: dose 30 mg/kg; procedure, shortened: as §1
[5] = test system: Mus musculus; assay: Anticonvulsant activity in albino CF1 mouse assessed as protection against subcutaneous metrazol-induced seizures at 100 mg/kg, ip after 4 hrs; format: functional, organism-based; design: dose 100 mg/kg; procedure, shortened: as §1
[6] = test system: Mus musculus; assay: Anticonvulsant activity in albino CF1 mouse assessed as protection against subcutaneous metrazol-induced seizures at 300 mg/kg, ip after 4 hrs; format: functional, organism-based; design: dose 300 mg/kg; procedure, shortened: as §1
[7] = test system: Mus musculus; assay: Anticonvulsant activity in albino CF1 mouse assessed as protection against maximal electroshock-induced seizures at 30 mg/kg, ip after 0.5 hrs; format: functional, organism-based; design: dose 30 mg/kg; procedure, shortened: as §1
[8] = test system: Mus musculus; assay: Anticonvulsant activity in albino CF1 mouse assessed as protection against maximal electroshock-induced seizures at 300 mg/kg, ip after 0.5 hrs; format: functional, organism-based; design: dose 300 mg/kg; procedure, shortened: as §1
[9] = test system: Mus musculus; assay: Anticonvulsant activity in albino CF1 mouse assessed as protection against maximal electroshock-induced seizures at 30 mg/kg, ip after 4 hrs; format: functional, organism-based; design: dose 30 mg/kg; procedure, shortened: as §1
[10] = test system: Mus musculus; assay: Anticonvulsant activity in albino CF1 mouse assessed as protection against maximal electroshock-induced seizures at 100 mg/kg, ip after 4 hrs; format: functional, organism-based; design: dose 100 mg/kg; procedure, shortened: as §1
[11] = test system: Mus musculus; assay: Anticonvulsant activity in albino CF1 mouse assessed as protection against maximal electroshock-induced seizures at 300 mg/kg, ip after 4 hrs; format: functional, organism-based; design: dose 300 mg/kg; procedure, shortened: as §1
[12] = test system: Mus musculus; assay: Neurotoxicity in albino CF1 mouse assessed as minimal motor impairment at 30 mg/kg, ip after 0.5 hrs by rotarod test; format: toxicity, organism-based; design: dose 30 mg/kg, route intraperitoneal; conditions: in vivo; procedure, shortened: as §1
[13] = test system: Mus musculus; assay: Neurotoxicity in albino CF1 mouse assessed as minimal motor impairment at 100 mg/kg, ip after 0.5 hrs by rotarod test; format: toxicity, organism-based; design: dose 100 mg/kg, route intraperitoneal; conditions: in vivo; procedure, shortened: as §1
[14] = test system: Mus musculus; assay: Neurotoxicity in albino CF1 mouse assessed as minimal motor impairment at 300 mg/kg, ip after 0.5 hrs by rotarod test; format: toxicity, organism-based; design: dose 300 mg/kg, route intraperitoneal; conditions: in vivo; procedure, shortened: as §1
[15] = test system: Mus musculus; assay: Neurotoxicity in albino CF1 mouse assessed as minimal motor impairment at 30 mg/kg, ip after 4 hrs by rotarod test; format: toxicity, organism-based; design: dose 30 mg/kg, route intraperitoneal; conditions: in vivo; procedure, shortened: as §1
[16] = test system: Mus musculus; assay: Neurotoxicity in albino CF1 mouse assessed as minimal motor impairment at 100 mg/kg, ip after 4 hrs by rotarod test; format: toxicity, organism-based; design: dose 100 mg/kg, route intraperitoneal; conditions: in vivo; procedure, shortened: as §1
[17] = test system: Mus musculus; assay: Neurotoxicity in albino CF1 mouse assessed as minimal motor impairment at 300 mg/kg, ip after 4 hrs by rotarod test; format: toxicity, organism-based; design: dose 300 mg/kg, route intraperitoneal; conditions: in vivo; procedure, shortened: as §1
[18] = test system: Rattus norvegicus; assay: Anticonvulsant activity in Sprague-Dawley albino rat assessed as protection against maximal electroshock-induced seizures at 30 mg/kg, po after 1 hr; format: functional, organism-based; design: dose 30 mg/kg
Procedure, shortened: (§2)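 Rats dosed orally. Anti-MES protection was scored as animals protected over animals tested at each time after dosing. Neurotoxicity was scored as motor impairment or sedation, as animals affected over animals tested.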

[19] = test system: Rattus norvegicus; assay: Anticonvulsant activity in Sprague-Dawley albino rat assessed as protection against maximal electroshock-induced seizures at 30 mg/kg, po after 2 hrs; format: functional, organism-based; design: dose 30 mg/kg; procedure, shortened: as §2
[20] = test system: Rattus norvegicus; assay: Anticonvulsant activity in Sprague-Dawley albino rat assessed as protection against maximal electroshock-induced seizures at 30 mg/kg, po after 4 hrs; format: functional, organism-based; design: dose 30 mg/kg; procedure, shortened: as §2
[21] = test system: Rattus norvegicus; assay: Neurotoxicity in Sprague-Dawley albino rat assessed as minimal motor impairment at 30 mg/kg, po by rotarod test; format: toxicity, organism-based; design: dose 30 mg/kg, route oral; conditions: in vivo; procedure, shortened: as §2
[22] = test system: Rattus norvegicus; assay: Neurotoxicity in pilocarpine-induced status epilepticus Sprague-Dawley albino rat model assessed as minimal motor impairment at 100 mg/kg, ip after 0.25 hr by rotarod test; format: toxicity, organism-based; design: dose 100 mg/kg, route intraperitoneal; conditions: in vivo
[23] = test system: Rattus norvegicus; assay: Neurotoxicity in pilocarpine-induced status epilepticus Sprague-Dawley albino rat model assessed as minimal motor impairment at 300 mg/kg, ip after 0.25 hr by rotarod test; format: toxicity, organism-based; design: dose 300 mg/kg, route intraperitoneal; conditions: in vivo
Procedure, shortened: (§3)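 Rat pilocarpine status epilepticus model: test carbamate given at 0 or 30 min after the first observed Racine stage 3 motor seizure, which marks SE onset. Neurotoxicity was scored within the same model.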

[24] = test system: Rattus norvegicus; assay: Neurotoxicity in pilocarpine-induced status epilepticus Sprague-Dawley albino rat model assessed as minimal motor impairment at 30 mg/kg, ip after 0.25 hr by rotarod test; format: toxicity, organism-based; design: dose 30 mg/kg, route intraperitoneal; conditions: in vivo; procedure, shortened: as §3
[25] = test system: Rattus norvegicus; assay: Neurotoxicity in pilocarpine-induced status epilepticus Sprague-Dawley albino rat model assessed as minimal motor impairment at 100 mg/kg, ip after 0.5 hrs by rotarod test; format: toxicity, organism-based; design: dose 100 mg/kg, route intraperitoneal; conditions: in vivo
[26] = test system: Rattus norvegicus; assay: Neurotoxicity in pilocarpine-induced status epilepticus Sprague-Dawley albino rat model assessed as minimal motor impairment at 300 mg/kg, ip after 0.5 hrs by rotarod test; format: toxicity, organism-based; design: dose 300 mg/kg, route intraperitoneal; conditions: in vivo; procedure, shortened: as §3
[27] = test system: Rattus norvegicus; assay: Neurotoxicity in pilocarpine-induced status epilepticus Sprague-Dawley albino rat model assessed as minimal motor impairment at 30 mg/kg, ip after 0.5 hrs by rotarod test; format: toxicity, organism-based; design: dose 30 mg/kg, route intraperitoneal; conditions: in vivo; procedure, shortened: as §3
[28] = test system: Rattus norvegicus; assay: Neurotoxicity in pilocarpine-induced status epilepticus Sprague-Dawley albino rat model assessed as minimal motor impairment at 300 mg/kg, ip after 1 hr by rotarod test; format: toxicity, organism-based; design: dose 300 mg/kg, route intraperitoneal; conditions: in vivo; procedure, shortened: as §3
[29] = test system: Rattus norvegicus; assay: Neurotoxicity in pilocarpine-induced status epilepticus Sprague-Dawley albino rat model assessed as minimal motor impairment at 30 mg/kg, ip after 1 hr by rotarod test; format: toxicity, organism-based; design: dose 30 mg/kg, route intraperitoneal; conditions: in vivo; procedure, shortened: as §3
[30] = test system: Rattus norvegicus; assay: Neurotoxicity in pilocarpine-induced status epilepticus Sprague-Dawley albino rat model assessed as minimal motor impairment at 100 mg/kg, ip after 2 hrs by rotarod test; format: toxicity, organism-based; design: dose 100 mg/kg, route intraperitoneal; conditions: in vivo
[31] = test system: Rattus norvegicus; assay: Neurotoxicity in pilocarpine-induced status epilepticus Sprague-Dawley albino rat model assessed as minimal motor impairment at 300 mg/kg, ip after 2 hrs by rotarod test; format: toxicity, organism-based; design: dose 300 mg/kg, route intraperitoneal; conditions: in vivo; procedure, shortened: as §3
[32] = test system: Rattus norvegicus; assay: Neurotoxicity in pilocarpine-induced status epilepticus Sprague-Dawley albino rat model assessed as minimal motor impairment at 30 mg/kg, ip after 2 hrs by rotarod test; format: toxicity, organism-based; design: dose 30 mg/kg, route intraperitoneal; conditions: in vivo; procedure, shortened: as §3
[33] = test system: Rattus norvegicus; assay: Neurotoxicity in pilocarpine-induced status epilepticus Sprague-Dawley albino rat model assessed as minimal motor impairment at 100 mg/kg, ip after 4 hrs by rotarod test; format: toxicity, organism-based; design: dose 100 mg/kg, route intraperitoneal; conditions: in vivo
[34] = test system: Rattus norvegicus; assay: Neurotoxicity in pilocarpine-induced status epilepticus Sprague-Dawley albino rat model assessed as minimal motor impairment at 300 mg/kg, ip after 4 hrs by rotarod test; format: toxicity, organism-based; design: dose 300 mg/kg, route intraperitoneal; conditions: in vivo; procedure, shortened: as §3
[35] = test system: Rattus norvegicus; assay: Neurotoxicity in pilocarpine-induced status epilepticus Sprague-Dawley albino rat model assessed as minimal motor impairment at 30 mg/kg, ip after 4 hrs by rotarod test; format: toxicity, organism-based; design: dose 30 mg/kg, route intraperitoneal; conditions: in vivo; procedure, shortened: as §3
[36] = test system: Rattus norvegicus; assay: Anticonvulsant activity in Sprague-Dawley albino rat assessed as protection against maximal electroshock-induced seizures at 30 mg/kg, po after 15 mins; format: functional, organism-based; design: dose 30 mg/kg; procedure, shortened: as §2
[37] = test system: Rattus norvegicus; assay: Anticonvulsant activity in Sprague-Dawley albino rat assessed as protection against maximal electroshock-induced seizures at 30 mg/kg, po after 30 mins; format: functional, organism-based; design: dose 30 mg/kg; procedure, shortened: as §2

## CC(COC(N)=O)CC(C)(C)C (racemic)
[1]
  Activity: inactive
[2]
  Activity: inactive
[3]
  Activity: Active
[4]
  Activity: inactive
[5]
  Activity: inactive
[6]
  Activity: inactive
[7]
  Activity: inactive
[8]
  Activity: Active
[9]
  Activity: inactive
[10]
  Activity: inactive
[11]
  Activity: Active
[12]
  Activity: Non-toxic
[13]
  Activity: Non-toxic
[14]
  Activity: Toxic
[15]
  Activity: Non-toxic
[16]
  Activity: Non-toxic
[17]
  Activity: Non-toxic
[18]
  Activity: inactive
[19]
  Activity: inactive
[20]
  Activity: inactive
[21]
  Activity: Non-toxic
[22]
  Activity: Toxic
[23]
  Activity: Toxic
[24]
  Activity: Non-toxic
[25]
  Activity: Toxic
[26]
  Activity: Toxic
[27]
  Activity: Non-toxic
[28]
  Activity: Toxic
[29]
  Activity: Non-toxic
[30]
  Activity: Non-toxic
[31]
  Activity: Toxic
[32]
  Activity: Non-toxic
[33]
  Activity: Non-toxic
[34]
  Activity: Non-toxic
[35]
  Activity: Non-toxic

## CCCC(COC(N)=O)C(C)CC (racemic)
[1]
  Activity: inactive
[2]
  Activity: inactive
[3]
  Activity: Active
[4]
  Activity: inactive
[5]
  Activity: inactive
[6]
  Activity: inactive
[7]
  Activity: inactive
[8]
  Activity: Active
[9]
  Activity: inactive
[10]
  Activity: inactive
[11]
  Activity: Active
[12]
  Activity: Non-toxic
[15]
  Activity: Non-toxic
[16]
  Activity: Non-toxic
[17]
  Activity: Non-toxic
[36]
  Activity: inactive
[37]
  Activity: inactive
[18]
  Activity: inactive
[19]
  Activity: inactive
[20]
  Activity: inactive
[21]
  Activity: Non-toxic
[22]
  Activity: Toxic
[23]
  Activity: Non-toxic
[24]
  Activity: Toxic
[25]
  Activity: Toxic
[26]
  Activity: Non-toxic
[27]
  Activity: Toxic
[28]
  Activity: Non-toxic
[29]
  Activity: Toxic
[30]
  Activity: Non-toxic
[31]
  Activity: Non-toxic
[32]
  Activity: Toxic
[33]
  Activity: Non-toxic
[34]
  Activity: Non-toxic
[35]
  Activity: Toxic
